These results are taken from ChEMBL document CHEMBL1140439, “Pharmacophore modeling, docking, and principal component analysis based clustering: combined computer-assisted approaches to identify new inhibitors of the human rhinovirus coat protein” (J Med Chem, 2005).

Experiment [1] relates to WI-38. In words: Effective concentration dissolved in DMSO against HRV serotype 39 in WI-38 cells by multiple-cycle CPE inhibition assay; microscopic. Format: functional, cell-based. Particulars: Homo sapiens. The gist of the method: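 Multiple-cycle CPE assay with HRV serotype 39 on 100% confluent WI-38 fibroblasts in 5% EMEM, 0.5% DMSO final. Triplicate monolayers received compound at 32, 10, 3.2, 1.0, 0.1 ug/mL plus three serial log virus dilutions. Read only microscopically (staining too weak) after virus controls reached 80–100% CPE at 32–320 TCID50. EC50 is the concentration giving 50% CPE inhibition.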

Experiment [2] in a line: Effective concentration dissolved in DMSO against HRV serotype 39 in OH-I cells by multiple-cycle CPE inhibition assay; microscopic. The format is functional, cell-based, Homo sapiens. The procedure, abridged: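 Multiple-cycle CPE inhibition assay, HRV serotype 39 (ATCC), 85% confluent OH-I monolayers in 2% McCoy's, 0.25% DMSO final. Triplicate wells received compound then three serial log virus dilutions. EC50 taken as the concentration giving 50% CPE inhibition.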

Experiment [3] in a line: Effective concentration dissolved in DMSO against HRV serotype 39 in OH-I cells by multiple-cycle CPE inhibition assay; spectrophotometric. Format: functional, cell-based, Homo sapiens. The gist of the method: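 HRV serotype 39 CPE inhibition assay in triplicate 85% confluent OH-I monolayers, 2% McCoy's, 0.25% DMSO final, compound at 100–0.1 ug/mL. Once virus controls reached 80–100% CPE (32–320 TCID50), cells were stained with 0.4% crystal violet for 20–30 min at room temperature, destained with 30% methanol/10% acetic acid, and OD read at 550 nm. EC50 is the concentration giving a 50% OD increase versus virus control, from Chou–Chou dose-effect analysis.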

Experiment [4] in a line: Percent toxicity at 100 ug/mL on OH-I cells; range 50-100 %. The format is functional, Homo sapiens. The gist of the method:
(§1)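 Static toxicity test on uninfected OH-I monolayers at or near 100% confluency, in 2% McCoy's with 0.25% DMSO. Compound given at the three highest concentrations (100, 32, 10 ug/mL). Monolayer reduction was scored against cell control; 50% or greater reduction counted as cytotoxic.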

Experiment [5] is described as follows: Percent toxicity at 10 ug/mL on OH-I cells; range 50-100 %. The format is functional, Homo sapiens. The procedure, abridged:
as §1

A short description of experiment [6]: Percent toxicity at 32 ug/mL on OH-I cells; range 50-100 %. Format: functional, Homo sapiens. The procedure, abridged:
as §1

The test system of experiment [7] is WI-38. In words: Percent toxicity at 10 ug/mL on WI-38 cells. Format: functional, Homo sapiens. The gist of the method:
(§2)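 Static toxicity test on uninfected WI-38 monolayers at or near 100% confluency, in 5% EMEM with 0.5% DMSO. Compound given at the three highest concentrations (32, 10, 3.2 ug/mL). Monolayer reduction was scored against cell control; 50% or greater reduction counted as cytotoxic.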

Experiment [8] has as its system WI-38. In words: Percent toxicity at 32 ug/mL on WI-38 cells. Format: functional, Homo sapiens. The gist of the method:
as §2

Experiment [9] relates to WI-38. In words: Cytostatic concentration against WI-38 cells. The format is functional, Homo sapiens.
A short description of experiment [10]: Percent toxicity at 10 ug/mL on OH-I cells. Format: functional, Homo sapiens. The gist of the method:
as §1

`COC(=O)c1ccc(CSc2nnc(-c3ccc4ncccc4c3)n2C)cc1`: the EC50 is under 82 µM in the experiment on WI-38 [1], 142 µM in experiment [2] and 88.4 µM in experiment [3]. The compound further had a Toxicity in experiment [4] of 30%.

As for `COc1cc2c(cc1OC)C(C)N(C(=O)Nc1ccc(OC(F)(F)F)cc1)CC2` (stereo not drawn), the results for the EC50 (in the experiment with WI-38 [1]; in experiment [2]; in [3]) were under 78 µM, 121 µM and 4.9 µM, respectively. The Toxicity in experiment [5], in [4] and in experiment [6] was 100% each time.

Turning to `O=C(Nc1ccc(SC(F)(F)F)cc1)Nc1ccc(-n2ccc(C(F)(F)F)n2)cc1`, the EC50 with WI-38 [1] came to 11.2 µM; in experiment [2], 247 µM; in experiment [3], 246 µM. In addition, the Toxicity entry in the experiment on WI-38 [7] is on record as “<=50%”; in the experiment with WI-38 [8], “<=50%”; in experiment [5], 100%; in experiment [4], 100%; in [6], 100%.

As for `Cc1cc(CCCOc2c(C)cc(-c3noc(C(F)(F)F)n3)cc2C)on1` [PLECONARIL], the Cytostatic concentration in the experiment with WI-38 [9] came out at 30 µg/mL.

For the compound `CC1(C)CCc2cc(CN3CCN(c4ccc(C(F)(F)F)cn4)CC3)ccc2O1`, the EC50 with WI-38 [1] stood at 165 µM; in experiment [2], 15 µM; in [3], 17 µM. Besides, the Toxicity was 30% in [10], 100% in experiment [4] and 100% in experiment [6].

In the experiment with WI-38 [9], `CCOC(=O)/C=C/[C@H](C[C@@H]1CCNC1=O)NC(=O)[C@@H](CC(=O)[C@@H](NC(=O)c1cc(C)on1)C(C)C)Cc1ccc(F)cc1` [RUPINTRIVIR] showed a Cytostatic concentration of over 100 µg/mL.

In the case of `CC1(C)CCc2cc(CN3CCN(c4ncc(C(F)(F)F)cc4Cl)CC3)ccc2O1`, the figures for the EC50 (in the experiment on WI-38 [1]; in experiment [2]; in experiment [3]) were under 72.7 µM, 35.7 µM and 32.1 µM, respectively. Moreover, the Toxicity in experiment [10] came out at 30%; in experiment [4], 100%; in experiment [6], 100%.

With `Cc1csc2c(N3CCN(C(=O)Nc4ccc(OC(F)(F)F)cc4)CC3)ncnc12`, the values for the EC50 (with WI-38 [1]; in experiment [2]; in experiment [3]) were 48 µM, 7.3 µM and 4.3 µM, respectively. The Toxicity in experiment [5], in experiment [4] and in experiment [6] was 100% in each case.
